ChEMBL document CHEMBL1138664, “Discovery of the pyrrolo[2,1-f][1,2,4]triazine nucleus as a new kinase inhibitor template” (J Med Chem, 2004)

Experiments:
[1] = molecular target: Vascular endothelial growth factor receptor 2 (Homo sapiens, UniProt P35968); experiment: In vitro inhibition of Vascular endothelial growth factor receptor 2
[2] = Compound was tested for its inhibitory effect on the proliferation of the colon adenocarcinoma cell line DiFi; details: Homo sapiens
[3] = molecular target: Epidermal growth factor receptor and ErbB2 (HER1 and HER2) (Homo sapiens, UniProt P04626+P00533); experiment: Inhibition of EGF-stimulated human umbilical vein endothelial cell proliferation; type: functional, cell-based
In short: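 Primary HUVECs (passage ≤3) seeded 2 × 10^3/well on collagen IV in minimal medium, 1% heat-inactivated FBS, 24 h; compound dilutions added with EGF 5 ng/mL; 48 h later 3H-thymidine 0.5 µCi, further 24 h. IC50 = concentration giving 50% less tritium incorporation than untreated EGF-stimulated cells, from dose-response curves.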

[4] = molecular target: Epidermal growth factor receptor (Homo sapiens, UniProt P00533); experiment: In vitro inhibition of Epidermal growth factor receptor
[5] = molecular target: Vascular endothelial growth factor receptor (Homo sapiens, UniProt P17948+P35916+P35968); experiment: Inhibition of VEGF-stimulated human umbilical vein endothelial cell proliferation; type: functional, cell-based
In short: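 HUVECs under passage 3, plated 2 × 10^3/well in minimal medium with 1% heat-inactivated FBS on collagen IV; after 24 h, VEGF 80 ng/mL and serial compound dilutions; 3H-thymidine pulse (0.5 µCi) at 48 h for 24 h. IC50 as concentration halving thymidine uptake relative to untreated VEGF-stimulated cells.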

Epidermal growth factor receptor, sequence (P00533 whole entry): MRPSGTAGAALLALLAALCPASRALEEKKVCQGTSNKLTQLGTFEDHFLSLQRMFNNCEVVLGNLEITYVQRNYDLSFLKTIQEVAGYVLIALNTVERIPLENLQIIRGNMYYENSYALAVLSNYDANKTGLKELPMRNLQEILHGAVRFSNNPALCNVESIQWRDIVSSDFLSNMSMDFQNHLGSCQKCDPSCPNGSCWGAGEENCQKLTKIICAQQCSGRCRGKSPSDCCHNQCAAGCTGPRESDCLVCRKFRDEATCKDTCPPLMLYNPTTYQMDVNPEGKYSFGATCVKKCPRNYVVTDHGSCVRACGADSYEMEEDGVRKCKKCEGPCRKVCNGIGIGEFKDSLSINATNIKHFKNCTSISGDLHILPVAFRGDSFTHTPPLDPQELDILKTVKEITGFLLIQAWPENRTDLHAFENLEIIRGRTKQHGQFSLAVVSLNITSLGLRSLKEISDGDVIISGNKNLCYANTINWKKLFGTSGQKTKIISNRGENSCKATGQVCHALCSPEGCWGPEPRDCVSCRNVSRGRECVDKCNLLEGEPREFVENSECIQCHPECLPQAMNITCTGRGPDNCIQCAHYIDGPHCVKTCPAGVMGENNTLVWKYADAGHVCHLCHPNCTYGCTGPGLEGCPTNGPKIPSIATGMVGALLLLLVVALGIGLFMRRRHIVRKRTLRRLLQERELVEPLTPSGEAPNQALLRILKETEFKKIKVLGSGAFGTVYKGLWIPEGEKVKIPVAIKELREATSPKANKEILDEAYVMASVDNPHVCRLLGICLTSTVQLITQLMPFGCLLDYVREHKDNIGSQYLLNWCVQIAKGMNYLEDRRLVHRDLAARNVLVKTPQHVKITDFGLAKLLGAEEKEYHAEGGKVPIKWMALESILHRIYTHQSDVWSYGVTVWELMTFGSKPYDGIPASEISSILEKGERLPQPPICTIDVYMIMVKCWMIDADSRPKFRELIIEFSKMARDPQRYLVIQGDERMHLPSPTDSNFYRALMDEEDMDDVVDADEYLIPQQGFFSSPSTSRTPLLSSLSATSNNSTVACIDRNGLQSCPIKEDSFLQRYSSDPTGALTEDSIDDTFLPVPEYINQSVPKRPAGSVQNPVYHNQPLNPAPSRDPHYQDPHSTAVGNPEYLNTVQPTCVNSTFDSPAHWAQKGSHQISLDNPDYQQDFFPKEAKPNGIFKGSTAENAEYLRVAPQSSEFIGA
Vascular endothelial growth factor receptor 2, sequence (P35968 whole entry): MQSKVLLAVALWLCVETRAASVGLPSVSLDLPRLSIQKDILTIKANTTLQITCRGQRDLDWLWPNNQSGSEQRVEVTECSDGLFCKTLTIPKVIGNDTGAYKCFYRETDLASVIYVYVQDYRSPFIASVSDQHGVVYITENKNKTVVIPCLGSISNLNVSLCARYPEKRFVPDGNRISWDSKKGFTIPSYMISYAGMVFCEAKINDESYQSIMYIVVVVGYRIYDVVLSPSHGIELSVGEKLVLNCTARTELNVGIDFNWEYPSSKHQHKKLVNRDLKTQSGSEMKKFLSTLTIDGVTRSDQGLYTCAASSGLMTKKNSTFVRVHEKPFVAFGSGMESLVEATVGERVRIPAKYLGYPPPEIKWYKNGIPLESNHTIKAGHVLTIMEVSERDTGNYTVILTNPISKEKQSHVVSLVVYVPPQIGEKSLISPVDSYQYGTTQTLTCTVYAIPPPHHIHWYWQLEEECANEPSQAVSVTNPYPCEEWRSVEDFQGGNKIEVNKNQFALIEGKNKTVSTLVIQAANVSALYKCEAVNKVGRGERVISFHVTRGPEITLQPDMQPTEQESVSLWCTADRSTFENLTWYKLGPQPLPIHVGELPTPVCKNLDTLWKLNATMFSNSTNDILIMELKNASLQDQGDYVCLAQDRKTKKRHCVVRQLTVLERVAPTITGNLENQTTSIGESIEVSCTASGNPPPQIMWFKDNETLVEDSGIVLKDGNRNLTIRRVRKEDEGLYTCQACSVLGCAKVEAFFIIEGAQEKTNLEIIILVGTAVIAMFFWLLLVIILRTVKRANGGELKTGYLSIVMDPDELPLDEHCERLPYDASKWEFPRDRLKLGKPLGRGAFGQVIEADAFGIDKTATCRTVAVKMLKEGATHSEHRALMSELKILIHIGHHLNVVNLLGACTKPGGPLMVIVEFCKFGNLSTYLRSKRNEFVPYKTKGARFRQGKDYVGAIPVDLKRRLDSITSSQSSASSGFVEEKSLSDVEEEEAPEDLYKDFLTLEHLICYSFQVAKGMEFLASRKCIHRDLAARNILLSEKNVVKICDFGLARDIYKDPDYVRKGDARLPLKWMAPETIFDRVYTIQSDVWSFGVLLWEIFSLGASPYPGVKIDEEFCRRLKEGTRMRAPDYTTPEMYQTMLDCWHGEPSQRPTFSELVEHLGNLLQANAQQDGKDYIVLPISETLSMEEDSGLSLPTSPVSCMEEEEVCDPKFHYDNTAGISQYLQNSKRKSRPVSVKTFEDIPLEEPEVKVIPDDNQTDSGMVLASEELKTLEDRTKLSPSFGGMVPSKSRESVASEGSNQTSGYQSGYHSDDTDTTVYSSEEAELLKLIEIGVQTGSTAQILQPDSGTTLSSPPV

IC50 [1] [nM]	IC50 [3] [nM]	IC50 [4] [nM]	IC50 [5] [nM]	SMILES	IC50 [2] [nM]
60	270	340	98	Cc1ccc(Nc2ncnn3ccc(C)c23)cc1O	> 10000
20	–	200	310	Cc1ccc(Nc2ncnn3cc(C)c(C)c23)cc1O	> 10000
400	644	650	213	Cc1cc2c(Nc3ccc(C)c(O)c3)ncnn2c1	> 10000
1440	–	510	360	Cc1ccc(Nc2ncnn3cccc23)cc1O	10000
> 10000	345	110	> 2500	Fc1ccc(Nc2ncnn3cccc23)cc1Cl	1840
> 2000	> 2500	3250	> 2500	Cc1ccc2c(Nc3ccc(F)c(Cl)c3)ncnn12	> 10000
> 10000	602	100	> 2500	Cc1ccn2ncnc(Nc3ccc(F)c(Cl)c3)c12	3060
> 10000	101	29400	477	Cc1ccc(Nc2ncnn3c(C)ccc23)cc1O	> 10000

SMILES	IC50 [1] [nM]	IC50 [3] [nM]	IC50 [4] [nM]	IC50 [5] [nM]	IC50 [2] [nM]
Cc1cc2c(Nc3ccc(F)c(Cl)c3)ncnn2c1	> 2000	509	150	> 2500	1600
